The values below come from ChEMBL document CHEMBL1129626, “Cyclic HIV protease inhibitors: synthesis, conformational analysis, P2/P2' structure-activity relationship, and molecular recognition of cyclic ureas” (J Med Chem, 1996).

Test [1] concerns Human immunodeficiency virus 1. Briefly: Inhibition of viral infection in HIV-1 (RF)-infected MT-2 cells with an oligonucleotide-based sandwich hybridization assay. It counts as functional, MT2. The following applies: Human immunodeficiency virus 1, MT2. In short, it runs like this:
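Uninfected MT-2 cells were preincubated for 30 min with serial dilutions of compound, then infected with HIV-1 RF and cultured for 3 days at 37 °C, 5% CO2. Lysates were assayed for viral RNA by microtiter oligonucleotide sandwich hybridization.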

Test [2] concerns the target Human immunodeficiency virus type 1 protease (Human immunodeficiency virus 1, UniProt Q72874). Briefly: Inhibitory activity against HIV-1 protease. In outline: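 HIV-1 protease Ki from cleavage of a fluorescent peptide substrate, products resolved by HPLC. Inhibitor was tested at four concentrations spanning 0.1–10 000 nM, the range chosen per inhibitor.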

With `O=C1N(CCN2CCOCC2)[C@H](Cc2ccccc2)[C@H](O)[C@@H](O)[C@@H](Cc2ccccc2)N1CCN1CCOCC1`, the IC90 in test [1] was > 91000 nM.

On to `CC(C)CCCCCN1C(=O)N(CCCCCC(C)C)[C@H](Cc2ccccc2)[C@H](O)[C@@H](O)[C@H]1Cc1ccccc1`, for which, in test [1], the IC90 is > 18000 nM. Besides, affinity in test [2] was put at a Ki of 110 nM.

`O=C1N(Cc2ccc(C(F)(F)F)cc2)[C@H](Cc2ccccc2)[C@H](O)[C@@H](O)[C@@H](Cc2ccccc2)N1Cc1ccc(C(F)(F)F)cc1` registered an IC90 in test [1] of 7200 nM.

In the case of `CC(C)CN1C(=O)N(CC(C)C)[C@H](Cc2ccccc2)[C@H](O)[C@@H](O)[C@H]1Cc1ccccc1`, in test [1], the IC90 is > 100000 nM. In addition, in test [2], affinity was put at a Ki of 49 nM.

As to `CCCCN1C(=O)N(CCCC)[C@H](Cc2ccccc2)[C@H](O)[C@@H](O)[C@H]1Cc1ccccc1`, the IC90 in test [1] was found to be 680 nM. In test [2], affinity was put at a Ki of 1.4 nM.

`CCCCCN1C(=O)N(CCCCC)[C@H](Cc2ccccc2)[C@H](O)[C@@H](O)[C@H]1Cc1ccccc1` returned an IC90 in test [1] of 1500 nM. This compound also came in with an inhibition constant Ki in test [2] of 1.6 nM.

`C=CCN1C(=O)N(Cc2ccc3ccccc3c2)[C@H](Cc2ccccc2)[C@H](O)[C@@H](O)[C@H]1Cc1ccccc1`: in test [1], the IC90 was determined as 990 nM. The compound also registered a Ki in test [2] of 1.4 nM.

For `C#CCN1C(=O)N(CC#C)[C@H](Cc2ccccc2)[C@H](O)[C@@H](O)[C@H]1Cc1ccccc1`, the IC90 in test [1] worked out at 42000 nM. This compound also yielded a Ki in test [2] of 22 nM.

As to `CCC(C)CCN1C(=O)N(CCC(C)CC)[C@H](Cc2ccccc2)[C@H](O)[C@@H](O)[C@H]1Cc1ccccc1` (some centres undefined), the affinity in test [2], expressed as Ki, was 36 nM.

On to `O=C1N(CC2CCCCC2)[C@H](Cc2ccccc2)[C@H](O)[C@@H](O)[C@@H](Cc2ccccc2)N1CC1CCCCC1`, for which, in test [1], the 90% effect concentration (IC90) was > 96000 nM. Moreover, the inhibition constant (Ki) in test [2] is 37 nM.

For `O=C1N(Cc2ccccc2Cl)[C@H](Cc2ccccc2)[C@H](O)[C@@H](O)[C@@H](Cc2ccccc2)N1Cc1ccccc1Cl`, it took 11300 nM to reach the 90% level in test [1] (IC90). For the same compound, the Ki in test [2] was found to be 240 nM.

In the case of `COCCN1C(=O)N(CCOC)[C@H](Cc2ccccc2)[C@H](O)[C@@H](O)[C@H]1Cc1ccccc1`, the 90% effect concentration (IC90) in test [1] is > 114000 nM. The compound further had a Ki in test [2] of 800 nM.

In test [1], `O=C1N(Cc2ccccc2)[C@H](Cc2ccccc2)[C@H](O)[C@@H](O)[C@@H](Cc2ccccc2)N1Cc1ccc2ccccc2c1` displayed an IC90 of 7500 nM. In test [2], this compound gave an inhibition constant (Ki) of 2.3 nM.

In the case of `O=C1N(Cc2ccc(F)cc2)[C@H](Cc2ccccc2)[C@H](O)[C@@H](O)[C@@H](Cc2ccccc2)N1Cc1ccc2ccccc2c1`, the 90% effect level in test [1] (IC90) was put at 1100 nM. Moreover, the Ki in test [2] came to 3.6 nM.

With `CCCN1C(=O)N(Cc2ccc3ccccc3c2)[C@H](Cc2ccccc2)[C@H](O)[C@@H](O)[C@H]1Cc1ccccc1`, in test [1], the IC90 came to 3300 nM. The compound also gave a Ki in test [2] of 1.1 nM.

In turn, `O=C1N(Cc2cccc(I)c2)[C@H](Cc2ccccc2)[C@H](O)[C@@H](O)[C@@H](Cc2ccccc2)N1Cc1cccc(I)c1` returned an IC90 in test [1] of 3000 nM. This compound gave a Ki in test [2] of 0.42 nM.

Consider `O=C1N(Cc2ccc(Cl)cc2)[C@H](Cc2ccccc2)[C@H](O)[C@@H](O)[C@@H](Cc2ccccc2)N1Cc1ccc(Cl)cc1`, for which the IC90 in test [1] worked out at 4500 nM. Further, the Ki in test [2] stood at 5.2 nM.

The compound `Nc1cccc(CN2C(=O)N(Cc3ccc4ccccc4c3)[C@H](Cc3ccccc3)[C@H](O)[C@@H](O)[C@H]2Cc2ccccc2)c1` gave an IC90 in test [1] of 84 nM. The compound further showed a Ki in test [2] of 1 nM.

`COc1ccccc1CN1C(=O)N(Cc2ccccc2OC)[C@H](Cc2ccccc2)[C@H](O)[C@@H](O)[C@H]1Cc1ccccc1`: the IC90 in test [1] turned out to be 22900 nM. In test [2], this compound yielded an inhibition constant Ki of 1870 nM.

`CC(C)CCN1C(=O)N(CCC(C)C)[C@H](Cc2ccccc2)[C@H](O)[C@@H](O)[C@H]1Cc1ccccc1` registered an IC90 in test [1] of 3200 nM. The compound further returned a Ki in test [2] of 12 nM.

In the case of `O=C1N(Cc2ccc(Br)cc2)[C@H](Cc2ccccc2)[C@H](O)[C@@H](O)[C@@H](Cc2ccccc2)N1Cc1ccc(Br)cc1`, the 90% effect level in test [1] (IC90) was put at 8100 nM. Moreover, in test [2], the Ki amounted to 27 nM.

Compound `O=C1N(Cc2ccccn2)[C@H](Cc2ccccc2)[C@H](O)[C@@H](O)[C@@H](Cc2ccccc2)N1Cc1ccccn1` yielded an IC90 in test [1] of 49000 nM. In test [2], this compound registered a Ki of 145 nM.

On to `O=C1N(Cc2cccc(F)c2)[C@H](Cc2ccccc2)[C@H](O)[C@@H](O)[C@@H](Cc2ccccc2)N1Cc1cccc(F)c1`, for which the IC90 in test [1] is 710 nM. The compound further had a Ki in test [2] of 3 nM.

Consider `CCCCN1C(=O)N(Cc2ccc3ccccc3c2)[C@H](Cc2ccccc2)[C@H](O)[C@@H](O)[C@H]1Cc1ccccc1`, for which, in test [1], it took 750 nM to reach the 90% level (IC90). For the same compound, the affinity in test [2] corresponds to a Ki of 0.6 nM.

With `COCCOCCN1C(=O)N(CCOCCOC)[C@H](Cc2ccccc2)[C@H](O)[C@@H](O)[C@H]1Cc1ccccc1`, the IC90 in test [1] is > 94000 nM. The compound also yielded a Ki in test [2] of 7700 nM.

As to `CCOCCN1C(=O)N(CCOCC)[C@H](Cc2ccccc2)[C@H](O)[C@@H](O)[C@H]1Cc1ccccc1`, in test [1], the IC90 was > 106000 nM. The compound also gave a Ki in test [2] of 1100 nM.

`O=C1N(Cc2ccccc2F)[C@H](Cc2ccccc2)[C@H](O)[C@@H](O)[C@@H](Cc2ccccc2)N1Cc1ccccc1F`: the IC90 in test [1] came to 5500 nM. The compound further displayed a Ki in test [2] of 34 nM.

`COc1ccc(CN2C(=O)N(Cc3ccc(OC)cc3)[C@H](Cc3ccccc3)[C@H](O)[C@@H](O)[C@H]2Cc2ccccc2)cc1` returned an IC90 in test [1] of 7600 nM. For the same compound, affinity in test [2] was put at a Ki of 157 nM.

Regarding `O=C1N(Cc2cccnc2)[C@H](Cc2ccccc2)[C@H](O)[C@@H](O)[C@@H](Cc2ccccc2)N1Cc1cccnc1`, the IC90 in test [1] is 8800 nM. The compound also returned a Ki in test [2] of 9.7 nM.

Regarding `CCCN1C(=O)N(CCC)[C@H](Cc2ccccc2)[C@H](O)[C@@H](O)[C@H]1Cc1ccccc1`, the 90% effect level in test [1] (IC90) was put at 54000 nM. Also, in test [2], the affinity, expressed as Ki, was 8 nM.

Turning to `CCCCCCN1C(=O)N(CCCCCC)[C@H](Cc2ccccc2)[C@H](O)[C@@H](O)[C@H]1Cc1ccccc1`, the IC90 in test [1] is > 102000 nM. This compound showed a Ki in test [2] of 4.6 nM.

As to `O=C1N(Cc2cccc(Br)c2)[C@H](Cc2ccccc2)[C@H](O)[C@@H](O)[C@@H](Cc2ccccc2)N1Cc1cccc(Br)c1`, it took 1200 nM to reach the 90% level in test [1] (IC90). Besides, the Ki in test [2] came out at 1.4 nM.

Turning to `CCCCCCCN1C(=O)N(CCCCCCC)[C@H](Cc2ccccc2)[C@H](O)[C@@H](O)[C@H]1Cc1ccccc1`, the IC90 in test [1] is > 96000 nM. Further, in test [2], the inhibitory constant (Ki) was 260 nM.

As for `CCN1C(=O)N(CC)[C@H](Cc2ccccc2)[C@H](O)[C@@H](O)[C@H]1Cc1ccccc1`, the 90% effect concentration (IC90) in test [1] was > 132000 nM. This compound also had a Ki in test [2] of 100 nM.

In turn, `O=C1N(Cc2ccc(CO)cc2)[C@H](Cc2ccccc2)[C@H](O)[C@@H](O)[C@@H](Cc2ccccc2)N1Cc1ccc2ccccc2c1` had an IC90 in test [1] of 210 nM. Further, in test [2], affinity was put at a Ki of 0.93 nM.

As for `C=C(C)CN1C(=O)N(CC(=C)C)[C@H](Cc2ccccc2)[C@H](O)[C@@H](O)[C@H]1Cc1ccccc1`, the IC90 in test [1] came to 7600 nM. The Ki in test [2] came out at 7.3 nM.

As to `Cc1cccc(CN2C(=O)N(Cc3cccc(C)c3)[C@H](Cc3ccccc3)[C@H](O)[C@@H](O)[C@H]2Cc2ccccc2)c1`, the IC90 in test [1] is 2400 nM. This compound also displayed an inhibition constant Ki in test [2] of 7 nM.

On to `O=C1N(Cc2ccncc2)[C@H](Cc2ccccc2)[C@H](O)[C@@H](O)[C@@H](Cc2ccccc2)N1Cc1ccc2ccccc2c1`, for which, in test [1], it took 2700 nM to reach the 90% level (IC90). For the same compound, affinity in test [2] was put at a Ki of 6.9 nM.

With `O=C1N(Cc2cccc(C(F)(F)F)c2)[C@H](Cc2ccccc2)[C@H](O)[C@@H](O)[C@@H](Cc2ccccc2)N1Cc1cccc(C(F)(F)F)c1`, in test [1], it took 7800 nM to reach the 90% level (IC90).
